Assay results published in PubChem BioAssay AID652196 (Vanderbilt Specialized Chemistry Center, 2013).

These compounds were tested against Metabotropic glutamate receptor 5 (Rattus norvegicus) (UniProt P31424) (assay: mGlu5 allosteric site binding affinity, dose response, biochemical, rat, HEK293A membranes, [3H]methoxyPEPy, full curve (AID 652196)). Details: rmGlu5 HEK293A membranes, [3H]methoxyPEPy displacement.
In short: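 Compound: 10 doses, 0.1 nM–10 µM, 1% DMSO; Test system: membranes from HEK293A cells stably expressing rat mGlu5; Technique: Filtration separation of bound radioligand, then scintillation counting; Incubation: membrane, radioligand and compound incubation 1 h at room temperature; Also added: radioligand [3H]methoxyPEPy at 2 nM.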

Chain of Metabotropic glutamate receptor 5 (Rattus norvegicus) (P31424 whole entry, looked up): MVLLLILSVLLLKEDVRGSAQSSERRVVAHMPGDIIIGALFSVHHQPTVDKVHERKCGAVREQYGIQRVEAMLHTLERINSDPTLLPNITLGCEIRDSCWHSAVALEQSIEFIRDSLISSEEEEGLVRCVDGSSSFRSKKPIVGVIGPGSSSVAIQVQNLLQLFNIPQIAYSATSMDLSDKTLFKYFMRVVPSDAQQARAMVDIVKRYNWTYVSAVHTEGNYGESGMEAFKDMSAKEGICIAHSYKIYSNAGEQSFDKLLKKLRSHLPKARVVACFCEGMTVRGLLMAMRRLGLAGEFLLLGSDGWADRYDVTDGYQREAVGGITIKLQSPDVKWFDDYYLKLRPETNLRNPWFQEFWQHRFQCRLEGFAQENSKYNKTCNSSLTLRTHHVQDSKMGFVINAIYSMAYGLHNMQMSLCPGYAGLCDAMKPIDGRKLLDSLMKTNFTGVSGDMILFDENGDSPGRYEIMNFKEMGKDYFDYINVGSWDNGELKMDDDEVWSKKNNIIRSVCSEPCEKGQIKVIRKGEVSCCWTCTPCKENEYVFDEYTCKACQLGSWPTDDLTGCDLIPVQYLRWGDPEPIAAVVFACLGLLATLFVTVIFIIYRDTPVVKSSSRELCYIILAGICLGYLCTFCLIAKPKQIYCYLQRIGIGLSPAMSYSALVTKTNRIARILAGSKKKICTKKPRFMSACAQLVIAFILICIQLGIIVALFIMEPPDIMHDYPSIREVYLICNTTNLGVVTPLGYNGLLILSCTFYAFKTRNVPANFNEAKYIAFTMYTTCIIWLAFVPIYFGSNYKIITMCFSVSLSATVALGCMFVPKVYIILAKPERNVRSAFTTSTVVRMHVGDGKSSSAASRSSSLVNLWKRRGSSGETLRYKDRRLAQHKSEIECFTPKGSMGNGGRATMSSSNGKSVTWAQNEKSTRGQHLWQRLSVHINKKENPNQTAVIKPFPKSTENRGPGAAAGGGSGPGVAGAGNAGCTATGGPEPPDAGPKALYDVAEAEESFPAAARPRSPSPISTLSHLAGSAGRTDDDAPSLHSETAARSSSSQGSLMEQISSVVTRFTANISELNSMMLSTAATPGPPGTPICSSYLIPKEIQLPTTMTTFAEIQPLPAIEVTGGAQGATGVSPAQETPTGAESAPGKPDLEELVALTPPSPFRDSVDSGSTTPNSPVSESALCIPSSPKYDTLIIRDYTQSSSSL

| SMILES | Ki [nM] |
| --- | --- |
| O=C(c1ccc(C#Cc2cccc(F)c2)cc1)N1CCC1 | 29.6 |
| O=C(c1ccc(C#Cc2cccc(F)c2)cn1)N1CC2CC2C1 (centres undefined) | 18.2 |
| O=C(c1ccc(C#Cc2cccc(F)c2)cn1)N1CC(F)C1 | 48.7 |
| O=C(c1ccc(C#Cc2cccc(F)c2)cn1)N1CCC(F)(F)C1 | 19 |
| CC1CCN1C(=O)c1ccc(C#Cc2cccc(F)c2)cn1 (centres undefined) | 5.4 |

Continued, values first:

| Ki [nM] | SMILES |
| --- | --- |
| 12.1 | O=C(c1ccc(C#Cc2cccc(F)c2)cn1)N1CCCCC1 |
| 18.7 | O=C(c1ccc(C#Cc2cccc(F)c2)cn1)N1CCCCCC1 |
| 51.6 | O=C(c1ccc(C#Cc2cccc(F)c2)cn1)N1CCC1 |
| 67.7 | O=C(c1ccc(C#Cc2cccc(F)c2)cn1)N1CCOCC1 |
